How the values were obtained:
Histone deacetylase 1 = Histone deacetylase 1 (Homo sapiens, UniProt Q13547); assay: Inhibition of human full-length recombinant HDAC1 expressed in baculovirus infected Sf9 insect cells using fluorogenic peptide RHKKAc as substrate after 2 hrs
Method in brief: (§1)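 Run by an outside contract lab. IC50 was obtained from 10-point dose-response curves using threefold serial dilutions of compound from the top concentration.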

Histone deacetylase 11 = molecular target: T1, Histone deacetylase 11 (Homo sapiens, UniProt Q96DB2); assay: Inhibition of human full-length recombinant HDAC11 expressed in baculovirus infected Sf9 insect cells using fluorogenic peptide RHKKAc as substrate after 2 hrs; method in brief: as §1
T1 sequence (Q96DB2 whole entry): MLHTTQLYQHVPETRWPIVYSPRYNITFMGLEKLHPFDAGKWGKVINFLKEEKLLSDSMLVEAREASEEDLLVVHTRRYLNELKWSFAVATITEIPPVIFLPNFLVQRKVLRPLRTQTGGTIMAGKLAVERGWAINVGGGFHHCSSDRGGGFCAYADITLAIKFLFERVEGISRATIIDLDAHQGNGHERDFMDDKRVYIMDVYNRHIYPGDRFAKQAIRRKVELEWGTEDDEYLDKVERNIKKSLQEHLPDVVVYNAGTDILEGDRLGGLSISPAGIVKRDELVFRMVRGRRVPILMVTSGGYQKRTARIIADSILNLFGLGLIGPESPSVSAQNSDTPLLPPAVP

[1] = molecular target: T2, Protein deacetylase HDAC6 (Homo sapiens, UniProt Q9UBN7); assay: Inhibition of human full-length recombinant HDAC6 expressed in baculovirus infected Sf9 insect cells using fluorogenic peptide RHKKAc as substrate after 2 hrs
T2 sequence (Q9UBN7 whole entry): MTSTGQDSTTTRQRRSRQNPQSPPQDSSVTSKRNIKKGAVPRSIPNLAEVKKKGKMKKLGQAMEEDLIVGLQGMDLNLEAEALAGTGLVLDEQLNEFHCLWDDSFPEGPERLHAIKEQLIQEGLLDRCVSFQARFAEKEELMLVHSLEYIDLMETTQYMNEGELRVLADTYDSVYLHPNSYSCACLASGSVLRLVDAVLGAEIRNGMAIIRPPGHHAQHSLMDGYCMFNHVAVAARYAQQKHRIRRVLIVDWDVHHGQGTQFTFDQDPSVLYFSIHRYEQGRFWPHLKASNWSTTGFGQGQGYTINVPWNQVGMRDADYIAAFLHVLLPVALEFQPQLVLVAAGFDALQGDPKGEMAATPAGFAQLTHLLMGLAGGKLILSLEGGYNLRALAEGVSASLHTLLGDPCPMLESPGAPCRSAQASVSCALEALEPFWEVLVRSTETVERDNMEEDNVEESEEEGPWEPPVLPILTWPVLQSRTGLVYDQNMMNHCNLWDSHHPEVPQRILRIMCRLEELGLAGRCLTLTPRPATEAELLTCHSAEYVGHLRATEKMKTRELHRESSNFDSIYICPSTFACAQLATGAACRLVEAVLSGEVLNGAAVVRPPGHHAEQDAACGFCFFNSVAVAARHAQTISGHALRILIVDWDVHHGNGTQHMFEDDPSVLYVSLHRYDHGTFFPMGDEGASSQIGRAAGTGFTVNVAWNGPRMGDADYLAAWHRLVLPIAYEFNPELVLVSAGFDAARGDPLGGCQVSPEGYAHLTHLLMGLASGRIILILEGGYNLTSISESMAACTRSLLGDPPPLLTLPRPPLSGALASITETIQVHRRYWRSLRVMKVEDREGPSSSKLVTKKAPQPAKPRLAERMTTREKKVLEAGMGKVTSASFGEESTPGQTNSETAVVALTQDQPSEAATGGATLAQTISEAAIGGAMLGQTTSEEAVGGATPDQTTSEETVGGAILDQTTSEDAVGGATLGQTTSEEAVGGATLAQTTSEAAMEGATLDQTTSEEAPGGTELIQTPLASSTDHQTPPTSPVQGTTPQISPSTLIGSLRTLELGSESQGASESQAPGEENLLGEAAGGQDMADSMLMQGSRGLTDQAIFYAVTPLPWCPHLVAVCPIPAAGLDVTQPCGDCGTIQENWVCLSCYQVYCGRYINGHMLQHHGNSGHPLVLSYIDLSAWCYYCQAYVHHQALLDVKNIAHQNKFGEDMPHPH

Histone deacetylase 8 = molecular target: T3, Histone deacetylase 8 (Homo sapiens, UniProt Q9BY41); assay: Inhibition of human full-length recombinant HDAC8 expressed in baculovirus infected Sf9 insect cells using fluorogenic peptide RHKAcKAc as substrate after 2 hrs
T3 sequence (Q9BY41 whole entry): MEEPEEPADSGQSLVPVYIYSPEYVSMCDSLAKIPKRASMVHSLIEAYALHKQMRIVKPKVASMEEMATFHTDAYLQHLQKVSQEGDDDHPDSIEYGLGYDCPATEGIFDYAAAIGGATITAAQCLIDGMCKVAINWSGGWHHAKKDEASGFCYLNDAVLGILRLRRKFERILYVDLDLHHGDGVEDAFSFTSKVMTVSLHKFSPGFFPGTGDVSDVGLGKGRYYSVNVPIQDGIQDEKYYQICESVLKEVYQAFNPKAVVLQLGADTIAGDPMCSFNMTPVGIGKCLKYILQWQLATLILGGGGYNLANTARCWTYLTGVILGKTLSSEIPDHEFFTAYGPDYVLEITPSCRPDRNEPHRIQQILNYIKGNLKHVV

A549 [2] = assay: Cytotoxicity against human A549 cells after 72 hrs by MTT assay; format: functional, cell-based; conditions: A549, 72 h
Method in brief: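 Human A549 lung cancer cells exposed to serial dilutions of inhibitor at 37 °C for 72 h. Cytotoxicity expressed as IC50.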

[3] = molecular target: T2, Protein deacetylase HDAC6; assay: Inhibition of human full-length recombinant HDAC6 expressed in baculovirus infected Sf9 insect cells using Boc-Lys (Ac)-AMC as substrate preincubated for 10 mins followed by substrate addition and measured after 30 mins by fluorescence assay
[4] = molecular target: T2, Protein deacetylase HDAC6; assay: Inhibition of human HDAC6 CD2 expressed in Escherichia coli BL21 (RIL) using Boc-Lys (Ac)-AMC as substrate preincubated for 10 mins followed by substrate addition and measured after 30 mins by fluorescence assay
A549 [5] = assay: Induction of apoptosis in human A549 cells assessed as necrotic cells at 10 uM after 24 hrs by Annexin V/propidium iodide staining-based flow cytometric analysis (reference value: 1.1%); format: functional
[6] = system: Lewis lung carcinoma cell line; assay: Cytotoxicity against mouse LL/2 cells at 10 uM after 72 hrs by MTT assay relative to control; format: functional; conditions: in the assay text read “at 10 nM” for “at 10 uM”
Method in brief: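 Mouse LL/2 cells treated with inhibitor alone or combined with paclitaxel for 3 days. Viability measured by MTT assay relative to untreated control.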

A549 [7] = assay: Induction of apoptosis in human A549 cells assessed as early apoptotic cells at 10 uM after 24 hrs by Annexin V/propidium iodide staining-based flow cytometric analysis (reference value: 1.2%); format: functional
[8] = system: Lewis lung carcinoma cell line; assay: Induction of apoptosis in mouse LL/2 cells assessed as viable cells at 10 uM after 24 hrs by Annexin V/propidium iodide staining-based flow cytometric analysis (reference value: 82.3%); format: functional; conditions: read-out: Activity
[9] = system: Lewis lung carcinoma cell line; assay: Induction of alpha tubulin acetylation in mouse LL/2 cells at 10 uM after 24 hrs by Western blot analysis relative to control; format: functional
[10] = system: Lewis lung carcinoma cell line; assay: Induction of apoptosis in mouse LL/2 cells assessed as late apoptotic cells at 10 uM after 24 hrs by Annexin V/propidium iodide staining-based flow cytometric analysis (reference value: 8.7%); format: functional
[11] = system: Lewis lung carcinoma cell line; assay: Induction of apoptosis in mouse LL/2 cells assessed as early apoptotic cells at 10 uM after 24 hrs by Annexin V/propidium iodide staining-based flow cytometric analysis (reference value: 1.8%); format: functional
A549 [12] = assay: Induction of apoptosis in human A549 cells assessed as viable cells at 10 uM after 24 hrs by Annexin V/propidium iodide staining-based flow cytometric analysis (reference value: 96.2%); format: functional; conditions: A549, 24 h, read-out: Activity
[13] = system: Lewis lung carcinoma cell line; assay: Cytotoxicity against mouse LL/2 cells after 72 hrs by MTT assay; format: functional, cell-based
[14] = system: Lewis lung carcinoma cell line; assay: Induction of apoptosis in mouse LL/2 cells assessed as necrotic cells at 10 uM after 24 hrs by Annexin V/propidium iodide staining-based flow cytometric analysis (reference value: 7.3%); format: functional
A549 [15] = assay: Induction of apoptosis in human A549 cells assessed as late apoptotic cells at 10 uM after 24 hrs by Annexin V/propidium iodide staining-based flow cytometric analysis (reference value: 1.6%); format: functional
[16] = AUC (0 to 24 hrs) in C57BL/6 mouse liver at 40 mg/kg, po administered via gavage by LC-MS/MS analysis; format: ADME, organism-based; parameters: dose 40 mg/kg, time < 24 hr, route oral; conditions: in vivo
[17] = AUC (0 to 24 hrs) in C57BL/6 mouse kidney at 40 mg/kg, po administered via gavage by LC-MS/MS analysis; format: ADME, organism-based; parameters: time < 24 hr, dose 40 mg/kg, route oral; conditions: in vivo
[18] = AUC (0 to 24 hrs) in C57BL/6 mouse plasma at 40 mg/kg, po administered via gavage by LC-MS/MS analysis; format: ADME, organism-based; parameters: time < 24 hr, dose 40 mg/kg, route oral; conditions: in vivo
[19] = AUC (0 to 24 hrs) in C57BL/6 mouse lung at 40 mg/kg, po administered via gavage by LC-MS/MS analysis; format: ADME, organism-based; parameters: time < 24 hr, dose 40 mg/kg, route oral; conditions: in vivo

Sequence of Histone deacetylase 1 (Q13547 whole entry): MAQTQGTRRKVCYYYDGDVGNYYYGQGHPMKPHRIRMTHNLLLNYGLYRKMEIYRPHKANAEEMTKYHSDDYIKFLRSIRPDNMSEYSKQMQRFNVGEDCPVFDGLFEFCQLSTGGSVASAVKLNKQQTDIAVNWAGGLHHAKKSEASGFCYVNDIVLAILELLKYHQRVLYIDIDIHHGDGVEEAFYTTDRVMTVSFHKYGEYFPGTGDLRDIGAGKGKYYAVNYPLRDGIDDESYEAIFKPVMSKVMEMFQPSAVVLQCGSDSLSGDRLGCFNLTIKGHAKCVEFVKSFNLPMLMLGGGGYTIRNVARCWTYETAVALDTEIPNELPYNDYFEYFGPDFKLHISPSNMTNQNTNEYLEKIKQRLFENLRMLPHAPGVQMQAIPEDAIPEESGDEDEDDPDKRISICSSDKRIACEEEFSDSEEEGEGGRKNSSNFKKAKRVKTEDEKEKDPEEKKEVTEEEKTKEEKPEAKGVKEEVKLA

## O=C(NO)c1cccc(Cn2c(=O)n(CCc3ccccc3)c(=O)c3ccccc32)c1
Histone deacetylase 1
  IC50: > 10000 nM
Histone deacetylase 11
  IC50: > 10000 nM
[1]
  IC50: 4630 nM

## O=C(NO)c1ccc(Cn2c(=O)n(CCc3ccccc3)c(=O)c3ccc(O)cc32)cc1
[1]
  IC50: 32 nM

## O=C(NO)c1ccc(Cn2c(=O)n(CCc3ccc(O)cc3)c(=O)c3ccccc32)cc1
Histone deacetylase 1
  IC50: 9080 nM
Histone deacetylase 11
  IC50: 11300 nM
Histone deacetylase 8
  IC50: 845 nM
[1]
  IC50: 5 nM

## O=C(NO)c1ccc(Cn2c(=O)n(CCc3ccc(F)cc3)c(=O)c3ccccc32)cc1
A549 [2]
  IC50: 3650 nM

## O=C(NO)c1ccc(Cn2c(=O)n(CCc3ccccc3)c(=O)c3cc(F)ccc32)cc1
A549 [2]
  IC50: 12200 nM

## O=C(NO)c1ccc(Cn2c(=O)n(CCc3cccc(C(F)(F)F)c3)c(=O)c3ccccc32)cc1
Histone deacetylase 1
  IC50: 12700 nM
A549 [2]
  IC50: 6030 nM
Histone deacetylase 8
  IC50: 1760 nM
[1]
  IC50: 24 nM

## O=C(NO)c1ccc(Cn2c(=O)n(CCc3ccccc3)c(=O)c3cccnc32)cc1
[3]
  Ki: 3.89 nM
[4]
  Ki: 4.5 nM
A549 [2]
  IC50: 2840 nM
[1]
  IC50: 29 nM

## O=C(NO)c1ccc(Cn2c(=O)n(CCc3ccccc3)c(=O)c3ccccc32)s1
Histone deacetylase 1
  IC50: 22900 nM
Histone deacetylase 11
  IC50: 19800 nM
A549 [2]
  IC50: 13500 nM
Histone deacetylase 8
  IC50: 97 nM
[1]
  IC50: 20 nM

## COc1ccccc1CCn1c(=O)c2ccccc2n(Cc2ccc(C(=O)NO)cc2)c1=O
[3]
  Ki: 2.1 nM
[4]
  Ki: 2.6 nM
A549 [2]
  IC50: 11800 nM
[1]
  IC50: 12 nM

## O=C(CCCCCCC(=O)Nc1ccccc1)NO [VORINOSTAT]
A549 [2]
  IC50: 2240 nM

## O=C(NO)c1cc(Cn2c(=O)n(CCc3ccccc3)c(=O)c3ccccc32)cs1
Histone deacetylase 1
  IC50: > 10000 nM
Histone deacetylase 11
  IC50: > 10000 nM

## O=C(NO)c1ccc(Cn2c(=O)n(CCc3ccccc3)c(=O)c3ccc(Cl)cc32)cc1
[1]
  IC50: 22 nM

## COc1ccc(CCn2c(=O)c3ccccc3n(Cc3ccc(C(=O)NO)cc3)c2=O)cc1
Histone deacetylase 1
  IC50: 7370 nM
Histone deacetylase 11
  IC50: 13800 nM
Histone deacetylase 8
  IC50: 1150 nM
[1]
  IC50: 20 nM

## O=C(NO)c1ccc(Cn2c(=O)n(CCc3ccccc3)c(=O)c3ccc(F)cc32)cc1
A549 [2]
  IC50: 3920 nM

## CC(=O)O[C@H]1C(=O)[C@@]2(C)[C@H]([C@H](OC(=O)c3ccccc3)[C@]3(O)C[C@H](OC(=O)[C@H](O)[C@@H](NC(=O)c4ccccc4)c4ccccc4)C(C)=C1C3(C)C)[C@]1(OC(C)=O)CO[C@@H]1C[C@@H]2O [PACLITAXEL]
A549 [5]
  Activity: 1%
[6]
  Activity: 20%
A549 [7]
  Activity: 2.9%
[8]
  viability at 10 µM: 73.4%
[9]
  fold change (FC): 7.28
[10]
  Activity: 15.9%
[11]
  Activity: 4%
A549 [12]
  viability at 10 µM: 94.9%
[13]
  IC50: 10 nM
[14]
  Activity: 6.9%
A549 [15]
  Activity: 1.2%

## O=C(CCCCCCNC(=O)c1cnc(N(c2ccccc2)c2ccccc2)nc1)NO [RICOLINOSTAT]
[16]
  AUC: 1442 ng·h/g
[17]
  AUC: 2493 ng·h/g
A549 [2]
  IC50: 7700 nM
[18]
  AUC: 308 ng·h/g
[19]
  AUC: 622 ng·h/g
